Assay in all cases: PAFAH2 inhibition and serine hydrolase selectivity, late-stage follow-up, cell lysate, fluorescence, gel-based ABPP, BW5147 T-cell proteome, powder samples (AID 504513);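 note: 0% = DMSO-only band intensity and 100% = blank gel background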
In test [1] the test system is ABHD11. As to conditions: BW5147 mouse T-cell proteome, FP-Rh gel ABPP, stronger effect = higher value. The method, boiled down: (§1)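 assay system = mouse BW5147 T-cell soluble lysate | amount = 1 mg/mL soluble protein | schedule = compound pretreatment 30 min, then 30 min probe labelling at 25 °C | measured by = in-gel fluorescence of probe-labelled bands, integrated optical density | evaluation = percent band labelling lost versus DMSO control | control set = DMSO-only sample as high, blank gel area as low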

The subject of test [2] is APEH. As to conditions: BW5147 mouse T-cell proteome, FP-Rh gel ABPP, stronger effect = higher value. In outline:
as §1

In test [3] the test system is LYPLA1. The following applies: BW5147 mouse T-cell proteome, FP-Rh gel ABPP, stronger effect = higher value. In outline:
as §1

The test system of test [4] is ESD. As to conditions: BW5147 mouse T-cell proteome, FP-Rh gel ABPP, stronger effect = higher value. The method, boiled down:
as §1

The target of test [5] is Platelet-activating factor acetylhydrolase 2, cytoplasmic (Mus musculus) (UniProt Q8VDG7). The following applies: FP-Rh gel ABPP, stronger effect = higher value. The method, boiled down:
as §1

Activity calls are given as the source filed them.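 Rule for the calls: active = PAFAH2 inhibition at least 50% at 0.2 µM with under 50% on each related off-target enzyme; inactive = the rest, including PAFAH2 hits that also hit off-targets.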

Sequence of Platelet-activating factor acetylhydrolase 2, cytoplasmic (Mus musculus) (Q8VDG7 whole entry, looked up): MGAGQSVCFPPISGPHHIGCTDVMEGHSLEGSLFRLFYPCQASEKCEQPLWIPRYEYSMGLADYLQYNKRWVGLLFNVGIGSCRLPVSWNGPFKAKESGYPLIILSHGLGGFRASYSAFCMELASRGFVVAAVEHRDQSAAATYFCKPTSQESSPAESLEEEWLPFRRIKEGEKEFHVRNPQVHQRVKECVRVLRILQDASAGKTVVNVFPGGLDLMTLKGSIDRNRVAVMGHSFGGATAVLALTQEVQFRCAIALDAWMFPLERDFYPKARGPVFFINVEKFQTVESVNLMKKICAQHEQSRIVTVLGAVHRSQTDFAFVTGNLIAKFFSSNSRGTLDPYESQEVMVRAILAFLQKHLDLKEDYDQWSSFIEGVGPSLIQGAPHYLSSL

One may read the inhibition as the share of the control response that was lost under treatment. Turning to `CN1CCN(C(=O)n2ccnn2)CC1`, the inhibition in test [1] (at 1 µM) was 50% (inactive); in test [1] (inhibition, at 0.02 µM), 0%; in test [1] (inhibition, at 0.2 µM), 0%; in test [2] (at 1 µM), 0% (inactive); in test [2] (inhibition, at 0.02 µM) it was 0%; in test [2] (inhibition, at 0.2 µM), 0%. For the same compound, the inhibition in test [3] (at 1 µM) is 0% (inactive); in test [3] (inhibition, at 0.02 µM), 0%; in test [3] (inhibition, at 0.2 µM), 0%; in test [4] (at 1 µM) it was 0% (inactive); in test [4] (inhibition, at 0.02 µM) it was 0%; in test [4] (inhibition, at 0.2 µM) it was 0%. Also, the inhibition in test [5] (PAFAH2, at 1 µM) is 0% (inactive); in test [5] (PAFAH2, inhibition, at 0.02 µM), 0%; in test [5] (PAFAH2, inhibition, at 0.2 µM), 0%.
`CN(C)C(=O)n1ccnn1`: the inhibition is 0% (inactive) in test [1] (at 1 µM); 0% in test [1] (inhibition, at 0.02 µM); 0% in test [1] (inhibition, at 0.2 µM); 0% (inactive) in test [2] (at 1 µM); 0% in test [2] (inhibition, at 0.02 µM); 0% in test [2] (inhibition, at 0.2 µM). Besides, the inhibition is 0% (inactive) in test [3] (at 1 µM); 0% in test [3] (inhibition, at 0.02 µM); 0% in test [3] (inhibition, at 0.2 µM); 0% (inactive) in test [4] (at 1 µM); 0% in test [4] (inhibition, at 0.02 µM); 0% in test [4] (inhibition, at 0.2 µM). Moreover, the inhibition in test [5] (PAFAH2, at 1 µM) was 0% (inactive); in test [5] (PAFAH2, inhibition, at 0.02 µM) it was 0%; in test [5] (PAFAH2, inhibition, at 0.2 µM), 0%.
`O=C(N1CCCC1)n1ncc(-c2ccc(Oc3ccccc3)cc2)n1`: the inhibition was 0% (inactive) in test [1] (at 1 µM); 0% in test [1] (inhibition, at 0.02 µM); 0% in test [1] (inhibition, at 0.2 µM); 100% in test [2] (at 1 µM); 0% in test [2] (inhibition, at 0.02 µM); 100% in test [2] (inhibition, at 0.2 µM). Further, the inhibition in test [3] (at 1 µM) was 0% (inactive); in test [3] (inhibition, at 0.02 µM), 0%; in test [3] (inhibition, at 0.2 µM), 0%; in test [4] (at 1 µM), 0% (inactive); in test [4] (inhibition, at 0.02 µM), 0%; in test [4] (inhibition, at 0.2 µM) it was 0%. Also, the inhibition was 100% in test [5] (PAFAH2, at 1 µM); 100% in test [5] (PAFAH2, inhibition, at 0.02 µM); 100% in test [5] (PAFAH2, inhibition, at 0.2 µM).
In the case of `C=CCN(CC=C)C(=O)n1ccnn1`, the inhibition in test [1] (at 1 µM) is 100% (inactive); in test [1] (inhibition, at 0.02 µM) it was 0%; in test [1] (inhibition, at 0.2 µM), 0%; in test [2] (at 1 µM) it was 0% (inactive); in test [2] (inhibition, at 0.02 µM) it was 0%; in test [2] (inhibition, at 0.2 µM) it was 0%. The inhibition is 0% (inactive) in test [3] (at 1 µM); 0% in test [3] (inhibition, at 0.02 µM); 0% in test [3] (inhibition, at 0.2 µM); 0% (inactive) in test [4] (at 1 µM); 0% in test [4] (inhibition, at 0.02 µM); 0% in test [4] (inhibition, at 0.2 µM). For the same compound, the inhibition in test [5] (PAFAH2, at 1 µM) was 0% (inactive); in test [5] (PAFAH2, inhibition, at 0.02 µM), 0%; in test [5] (PAFAH2, inhibition, at 0.2 µM), 0%.
`O=C(N1CCCC1)n1ncc(C(O)(c2ccccc2)c2ccccc2)n1`: the inhibition in test [1] (at 1 µM) was 100%; in test [1] (inhibition, at 0.02 µM), 0%; in test [1] (inhibition, at 0.2 µM), 100%; in test [2] (at 1 µM), 100%; in test [2] (inhibition, at 0.02 µM), 0%; in test [2] (inhibition, at 0.2 µM) it was 100%. The inhibition in test [3] (at 1 µM) was 0% (inactive); in test [3] (inhibition, at 0.02 µM), 0%; in test [3] (inhibition, at 0.2 µM), 0%; in test [4] (at 1 µM), 0% (inactive); in test [4] (inhibition, at 0.02 µM), 0%; in test [4] (inhibition, at 0.2 µM), 0%. The inhibition in test [5] (PAFAH2, at 1 µM) is 100%; in test [5] (PAFAH2, inhibition, at 0.02 µM), 0%; in test [5] (PAFAH2, inhibition, at 0.2 µM), 100%.
As to `O=C(n1ccnn1)n1c2ccccc2c2ccccc21`, the inhibition was 0% (inactive) in test [1] (at 1 µM); 0% in test [1] (inhibition, at 0.02 µM); 0% in test [1] (inhibition, at 0.2 µM); 0% (inactive) in test [2] (at 1 µM); 0% in test [2] (inhibition, at 0.02 µM); 0% in test [2] (inhibition, at 0.2 µM). In addition, the inhibition is 0% (inactive) in test [3] (at 1 µM); 0% in test [3] (inhibition, at 0.02 µM); 0% in test [3] (inhibition, at 0.2 µM); 0% (inactive) in test [4] (at 1 µM); 0% in test [4] (inhibition, at 0.02 µM); 0% in test [4] (inhibition, at 0.2 µM). For the same compound, the inhibition is 0% (inactive) in test [5] (PAFAH2, at 1 µM); 0% in test [5] (PAFAH2, inhibition, at 0.02 µM); 0% in test [5] (PAFAH2, inhibition, at 0.2 µM).

(Values after PubChem BioAssay AID504513 (The Scripps Research Institute Molecular Screening Center, 2011).)
